The results in this text go back to ChEMBL document CHEMBL4330182, “Advance of Seriniquinone Analogues as Melanoma Agents” (ACS Med Chem Lett, 2019).

Data set [1] has as its system HCT-116. Nature of the data set: Induction of DCD mRNA expression in human HCT116 cells at 1 to 10 uM after 24 hrs by RT-qPCR method. It counts as functional, cell-based. (In qPCR the cycle at which signal appears reflects the starting amount.)
Data set [2] concerns SK-MEL-28. Description: Induction of DCD mRNA expression in human SK-MEL-28 cells at 30 to 100 nM after 24 hrs by RT-qPCR method. It counts as functional, cell-based.
A short description of data set [3]: Stability of the compound in pH 7.2 PBS buffer at 37 degC for 48 hrs by NMR analysis. Type of data set: physicochemical. As to conditions: pH 7.2, 48 h.
Data set [4] can be described thus: Stability of the compound in pH 7.2 PBS buffer at 23 degC for 1 month by NMR analysis. It counts as physicochemical. As to conditions: pH 7.2, 730.5 h. The procedure, abridged:
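Purity was followed by NMR in PBS pH 7.2 for 1 month at 23 °C, and in cell culture medium at 37 °C for 48 h (limit of testing).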

For data set [5], the system named is Malme-3M. Description: Induction of DCD mRNA expression in human MALME-3M cells at 30 to 100 nM after 24 hrs by RT-qPCR method. Type of data set: functional, cell-based.
Data set [6] in a line: Solubility of the compound in pH 7.2 solution. Type of data set: physicochemical. As to conditions: buffer. The method, boiled down: (§1)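 Solubility S was determined in buffer at pH 6.5 for the parent series and regioisomer mixtures, and at pH 7.2 for the phenol/carbamate series.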
Data set [7] deals with HCT-116. Nature of the data set: Cytotoxicity against human HCT116 cells after 72 hrs by MTT assay. Type of data set: functional, cell-based. As to conditions: HCT-116, 72 h. Background: Tetrazolium assays rely on reduction of a dye to a coloured formazan, in cell work by metabolically active cells.
Data set [8] relates to Malme-3M. Description: Cytotoxicity against human MALME-3M cells after 72 hrs by MTT assay. Type of data set: functional, cell-based.
Data set [9] deals with SK-MEL-28. Description: Cytotoxicity against human SK-MEL-28 cells after 72 hrs by MTT assay. It counts as functional, cell-based. As to conditions: SK-MEL-28, 72 h.
Data set [10] is described as follows: Stability of the compound at 23 degC for 3 months at solid state. As to conditions: 2191.5 h. Type of data set: physicochemical.
Data set [11] is described as follows: Solubility of the compound in pH 6.5 solution. It counts as physicochemical. As to conditions: buffer. The method, boiled down:
as §1

Data set [12] relates to Calf thymus DNA. Nature of the data set: Binding affinity to calf thymus DNA at 60 uM by fluorescence spectral analysis. Type of data set: nucleic-acid assay. As to conditions: Bos taurus. The procedure, abridged:
(§2)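 Fluorescence emission spectra recorded while calf thymus DNA was titrated into the compound solution. […] Binding was judged by attenuation (quench) of emission on DNA addition.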

Data set [13] can be described thus: Drug metabolism in aqueous media assessed as 2-hydroxydinaphtho[2,3-b:2',3'-d]thiophene-5,7,12,13-tetraone formation by NMR analysis. The procedure, abridged:
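DMSO stocks of the carbamate at 1.0 or 0.5 mg/mL were diluted 20-fold into PBS pH 7.2. Samples were held 24 h at 23 °C, and hydrolytic release of the phenol (purple salt) was monitored.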

Data set [14] relates to HCT-116. Nature of the data set: Induction of oxidative stress in human HCT116 cells at 100 uM after 1 hr by CellROX green/NucBlue staining based confocal microscopic method. Type of data set: cell-based. As to conditions: hct-116, 1 h. The procedure, abridged: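 HCT-116 cells were stained with CellROX Green for reactive oxygen species and counterstained with NucBlue for nuclei. Imaging was by confocal microscopy, scoring green fluorescent mitochondria as the oxidative-stress read-out.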

Data set [15] concerns Calf thymus DNA. Description: Binding affinity to calf thymus DNA at 20 uM by fluorescence spectral analysis. It counts as nucleic-acid assay. As to conditions: Bos taurus. The procedure, abridged:
as §2

Each structure is given as a SMILES string. ≈ marks a conversion by molar mass, not a printed value. Calls of active or inactive are those of the source. The rule behind the calls is not given here.

Regarding `O=c1c2ccccc2c(=O)c2c1sc1c(=O)c3ccc(O)cc3c(=O)c12`, the result with HCT-116 [1], in the data set on SK-MEL-28 [2] and in the data set on Malme-3M [5] was Active. For the same molecule, the Stability result in data set [3], in data set [4] and in [10] was “Stable” in each case. Further, in data set [6], the concentration in solution (solubility) was 0.4 µM (≈ 0.144 µg/mL). For the same molecule, the IC50 in the data set on HCT-116 [7] came out at 1450 nM; in the data set on Malme-3M [8], 220 nM; with SK-MEL-28 [9], 330 nM.

As to `O=c1c2ccccc2c(=O)c2c1oc1c(=O)c3ccccc3c(=O)c12`, the IC50 was determined as 4080 nM in the data set on HCT-116 [7], 1110 nM in the data set with Malme-3M [8] and 3470 nM with SK-MEL-28 [9]. Also, the concentration in solution in [11] (solubility) came to 0.09 µM (≈ 0.0295 µg/mL).

In the case of `CCCCNC(=O)Oc1ccc2c(=O)c3sc4c(=O)c5ccccc5c(=O)c4c3c(=O)c2c1`, the outcome in the data set on Calf thymus DNA [12] was inactive. In addition, the Drug metabolism result in data set [13] is given as “Metabolite detected”. Also, the result in the data set with HCT-116 [1], with SK-MEL-28 [2] and with Malme-3M [5] was Active. This molecule also registered a solubility in data set [6] of 24.6 µM (≈ 11.3 µg/mL). In addition, in the data set with HCT-116 [14], the Activity result is “Non-Toxic”. For the same molecule, the IC50 was determined as 750 nM in the data set with HCT-116 [7], 60 nM in the data set with Malme-3M [8] and 1800 nM with SK-MEL-28 [9]. Further, the Stability entry in data set [10] was “Stable”.

On to `O=c1c2ccccc2c(=O)c2c1sc1c(=O)c3ccccc3c(=O)c12`, for which the result in the data set on Calf thymus DNA [12] was inactive. In addition, the outcome in the data set on HCT-116 [1], in the data set with SK-MEL-28 [2] and in the data set with Malme-3M [5] was Active. The results for the IC50 with HCT-116 [7], with Malme-3M [8] and in the data set with SK-MEL-28 [9] were 1290 nM, 50 nM and 360 nM, respectively. The molecule further yielded a solubility in [11] of 0.06 µM (≈ 0.0207 µg/mL).

For the molecule `COc1ccc2c(=O)c3sc4c(=O)c5ccccc5c(=O)c4c3c(=O)c2c1`, the Stability entry in data set [3], in data set [4] and in data set [10] was “Stable” each time. For the same molecule, in data set [6], the solubility turned out to be 8.2 µM (≈ 3.07 µg/mL). The IC50 in the data set with HCT-116 [7] was found to be 8160 nM; in the data set with Malme-3M [8], 60 nM; in the data set on SK-MEL-28 [9], 7000 nM.

As to `O=c1c2ccccc2c(=O)c2c1sc1c(=O)c3ncccc3c(=O)c12`, the half-maximal inhibitory concentration (IC50) with HCT-116 [7] is 540 nM; with Malme-3M [8] it was 100 nM; in the data set on SK-MEL-28 [9], 2150 nM. In data set [11], the solubility came to 0.5 µM (≈ 0.173 µg/mL).

Turning to `COc1cccc2c1C(=O)c1c(O)c3c(c(O)c1C2=O)C[C@@](O)(C(=O)CO)C[C@@H]3O[C@H]1C[C@H](N)[C@H](O)[C@H](C)O1` [DOXORUBICIN], the result with Calf thymus DNA [15] was Active. Also, the 50% inhibitory concentration (IC50) was 500 nM in the data set with Malme-3M [8] and 3000 nM in the data set on SK-MEL-28 [9].

Turning to `O=c1c2ccccc2c(=O)c2c1[nH]c1c(=O)c3ccccc3c(=O)c12`, the IC50 turned out to be 4240 nM with HCT-116 [7], 2030 nM in the data set on Malme-3M [8] and 4300 nM in the data set with SK-MEL-28 [9]. In data set [11], this molecule showed a solubility of 0.4 µM (≈ 0.131 µg/mL).

A word on the solubility: it is how much of the substance goes into solution per volume. Usually IC50 stands for the concentration that inhibits the measured activity by half. High values mean weaker potency in that assay, low ones greater potency in that assay.
